# High-throughput results: PubChem BioAssay, Sanford-Burnham Center for Chemical Genomics
# C8 TRAIL sens = sensitizes caspase-8 expressing cells to TRAIL | NB7+C8 cells + TRAIL, ATPlite viability luminescence | inhibition (viability loss, TRAIL sensitization), % at 10 µM | 360,000 tested, 1% active | AID 624354;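 active means compounds causing at least 50% loss of cell viability in the single-dose screen, relative to plate controls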
# PPC-1+TRAIL kill = compounds killing PPC-1 cancer cells with TRAIL present (potentiator screen, no TRAIL-free arm). PPC-1 cells + TRAIL, ATPLite viability luminescence. cell killing (% activity), % at 4 µM or 5 µM. 220,000 tested, 0.41% active. AID 1443;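 active means cell killing above 50% in the first pass at 4 µM, then a duplicate retest at 5 µM averaging 50% or more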;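 further: plate controls were cells with TRAIL plus DMSO for no effect and medium-only wells lacking cells for full effect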
# FLuc stim CS = affects firefly luciferase, flagging false hits in luciferase stimulation screens; ATPlite luciferase biochemical, luminescence, 10 min; 0 = ATP-free wells, 1 = DMSO control; P08659; activation factor at 10 µM; 200,000 tested, under 10 active;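 active means luciferase activation factor, scaled between plate controls, of at least 2 with compound at 10 µM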
# Target sequence (P08659 whole entry, looked up): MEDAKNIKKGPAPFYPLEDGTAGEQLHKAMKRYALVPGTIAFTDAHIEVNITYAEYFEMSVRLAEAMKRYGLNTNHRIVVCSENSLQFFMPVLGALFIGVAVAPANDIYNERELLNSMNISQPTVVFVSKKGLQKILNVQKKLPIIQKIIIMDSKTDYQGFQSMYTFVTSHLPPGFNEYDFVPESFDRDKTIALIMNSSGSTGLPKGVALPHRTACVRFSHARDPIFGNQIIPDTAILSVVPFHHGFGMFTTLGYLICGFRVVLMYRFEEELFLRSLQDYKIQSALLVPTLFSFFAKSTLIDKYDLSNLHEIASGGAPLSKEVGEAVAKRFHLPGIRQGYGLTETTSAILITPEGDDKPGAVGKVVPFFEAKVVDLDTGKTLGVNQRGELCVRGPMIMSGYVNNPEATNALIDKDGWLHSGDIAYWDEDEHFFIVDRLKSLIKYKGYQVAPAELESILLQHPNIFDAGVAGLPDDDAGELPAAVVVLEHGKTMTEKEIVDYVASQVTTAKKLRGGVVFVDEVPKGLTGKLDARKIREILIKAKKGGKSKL
#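 Material: Luciferase/luciferin reagent mix | Doses: Test compounds dosed from 2 mM stocks in 100% DMSO | Timing: 10 min incubation after luciferase reagent addition, room temperature | Measured by: Luminescence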
# FLuc inh counter = counter-screen for luciferase assay inhibitors: firefly luciferase inhibition; AID 1006; ATPLite firefly luciferase biochemical luminescence, 10 min; 200,000 tested, 1.5% active; inhibition, % at 10 µM; P08659;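 active means inhibition above about 50% when tested at 10 µM, limit read from the data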
# PPC1 cytotox = kills PPC-1 cells; 1,200 tested, 50% active; PPC-1 viability, ATPlite luminescence, overnight; AID 1447; cytotoxicity, % at 5 µM; shares compounds with PPC-1+TRAIL kill;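 active means reconfirmed compounds whose average cytotoxicity reaches 50% or more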;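 further: 0% = DMSO-treated cells and 100% = wells holding medium but no cells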
# Numbers without * were called inactive; . = no result shown. This is a sample that favours compounds with a hit; in the whole collection about 1.5% have one here.
SMILES,C8 TRAIL sens,PPC-1+TRAIL kill,FLuc stim CS,FLuc inh counter,PPC1 cytotox
CCCOc1ccc2c(=O)c(N3C(=O)c4ccccc4C3=O)c(C)oc2c1,-6,-16,1.1,-8,-10
Cc1nc(-c2ccc(NC(=O)c3ccccc3)cc2)cs1,76*,64*,0.1,88*,61*
NC(=O)c1sc2nc(-c3cccnc3)ccc2c1N,18,11,.,.,.
COc1cccc(CSc2nc3ccncc3[nH]2)c1,86*,83*,.,.,81*
CCOC(=O)c1cnn(-c2ncnc3c2oc2ccccc23)c1N,47,27,0.6,41,6
O=C(Nc1ccccc1NS(=O)(=O)c1ccc(F)cc1)C1CCC1,2,6,1.1,-7,11
O=C(c1ccco1)N1CCN(c2nc(C3CC3)nc3c2nnn3Cc2ccccc2Cl)CC1,-3,13,1,-5,4
CCCCSc1ccc2nc(-c3ccc(C#N)cc3)cn2c1,12,19,0.9,13,.
N/C(=N\OC(=O)c1ccco1)c1ccc(Cl)cc1,-6,3,0.7,34,.
Oc1ccc(-c2cnc3ccccc3n2)cc1,6,.,.,.,.
COc1cccc(-c2nnc(Nc3nc4c(F)cccc4s3)o2)c1,71*,44,0.1,88*,48
O=[N+]([O-])c1cc(/C=N/NC(=S)Nc2ccccc2Cl)ccc1Cl,0,37,1.1,-7,28
O=C(Nc1ccccn1)c1ccc(NC(=O)c2ccco2)cc1,33,11,0.5,47,.
CCOc1ccc(/C=N/NC(=O)c2[nH]ncc2Br)c(O)c1,79*,57*,0.1,91*,56*
CC(C)(C)c1ccc(OCC(=O)Nc2cccc(S(=O)(=O)NC3=NCCCCC3)c2)cc1,6,.,.,.,.
Cc1ccc(-c2nc(N/N=C/c3cccnc3)c3ccccc3n2)cc1,91*,91*,0,97*,85*
COc1ccc(/C=N\n2nnc3ccccc32)cc1,55*,39,0.3,69*,36
CC(C)(C)C(=O)Nc1cc2nn(-c3ccccc3)nc2cc1Cl,93*,96*,0,97*,96*
Cc1nnc(NCc2n[nH]c(=O)c3ccccc23)c2ccccc12,-16,-15,1,-4,.
O=Cc1cc2cc3c(cc2nc1Cl)OCCO3,.,14,.,.,.
O=C(Nc1ccccn1)c1ccc2ccccc2n1,55*,38,0.2,84*,52*
COc1ccc(-c2cc(C(=O)N3CCN(c4ncccn4)CC3)c3ccccc3n2)cc1OC,-4,.,.,.,.
Brc1ccc(-c2csc(N3CCc4ccccc4C3)n2)cc1,8,18,1.1,-11,.
CC(=O)Nc1ccc(NC(=O)C2(C)Cc3c(-c4ccc5c(c4)OCO5)ccnc3O2)cc1 (centres undefined),-5,.,.,.,.
Cc1ccc(C2=NC3(CCCCC3)NC2=S)cc1,4,13,0.9,6,.
SMILES,C8 TRAIL sens,PPC-1+TRAIL kill,FLuc stim CS,FLuc inh counter,PPC1 cytotox
CC(=O)N1CCC2(CC1)C/C(=N\NC(=S)Nc1ccccc1F)c1cc(O)ccc1O2,-18,-19,1.1,-6,.
COc1cccc(C=C2Cc3ccccc3C2=O)c1,-2,.,.,.,.
O=C(/C=C/c1ccc(O)cc1)c1ccc(NC2=C(N3CCCCC3)C(=O)c3ccccc3C2=O)cc1,29,70*,0.7,34,58*
COc1ccccc1CCC(=O)NCCCn1ccc2ccccc21,0,.,.,.,.
O=C(Nc1ccc(NC(=O)c2ccco2)nc1)c1ccco1,69*,53*,0.2,84*,52*
Cc1ccc(C(C)NC(=S)NCc2ccc(F)cc2)cc1C (centres undefined),-12,.,.,.,.
CC(=O)N1CCN(c2ccc(NC(=O)c3ccc4c(c3)OCCO4)cc2)CC1,-6,-11,0.9,6,.
Cc1nonc1C(=O)N/N=C/c1ccc(O)c(O)c1,15,7,1,4,.
CN1CCN(CC(O)COc2ccc(Cl)cc2)CC1 (centres undefined),-6,0,1.1,-7,-16
CCOC(=O)c1ccc(Nc2ncnc3c2cnn3C)cc1,6,16,1,-3,.
CCOc1ccc(-c2cccc(NC(=O)COc3ccc(Cl)cc3)c2)nn1,20,.,.,.,.
COc1ccc(/C=C/C(=O)c2c(O)cc(C)oc2=O)c(OC)c1,89*,87*,0,95*,86*
O=c1[nH]c2ccccc2nc1C(Cl)c1ccccc1 (centres undefined),.,1,1.1,-7,4
N#Cc1cc([N+](=O)[O-])ccc1NC(=O)COC(=O)CN1C(=O)C2CCCCC2C1=O (centres undefined),-15,.,.,.,.
Cc1cc2nc(-c3ccc(SCC(=O)N4CCN(C(=O)c5ccco5)CC4)nc3)[nH]c2cc1C,74*,65*,0.2,81*,63*
CN(C)c1ccc(/C=C(\C#N)c2ccccc2)cc1,48,24,.,.,.
Oc1c(Cl)cccc1C=Nc1cc(C(F)(F)F)ccc1N1CCCC1,2,24,1.1,-5,.
CC(C)NC(=O)c1ccc2c3n(nc2c1)-c1ccccc1CO3,91*,90*,.,.,90*
COc1ccc(CNC(=O)c2noc3c2CCCCC3)cc1,-7,3,1,1,-12
CC1CN(C(=O)c2ccc3c(c2)OCO3)CC(C)O1 (centres undefined),-5,-1,1,-2,5
O=C(COC(=O)c1ccc(Br)o1)Nc1ccc(Br)cc1,-8,.,.,.,.
COc1ccccc1C(=O)Nc1ccc2c(c1)nc1n2CCSC1,43,28,0.2,78*,35
COc1ccc(-c2nc(CCl)cs2)cc1,4,1,0.7,32,4
CCOCCCNC(=O)C1CCN(S(=O)(=O)c2ccc(C)cc2)CC1,-16,-9,1.1,-5,-12
Cc1ccccc1Nc1nc(N)c2ccccc2n1,63*,58*,0.1,87*,54*
SMILES,C8 TRAIL sens,PPC-1+TRAIL kill,FLuc stim CS,FLuc inh counter,PPC1 cytotox
CC(=O)Nc1cccc(-c2nc3ccc(NC(C)=O)cc3s2)c1,48,38,0.3,66*,28
COc1ccc2c(c1)C(=O)C(=O)N2,1,4,1,0,.
O=C(Nc1ccc(N2CCCC2)c(Cl)c1)c1cccc(-c2cc3ccccc3oc2=O)c1,-6,22,1,-3,.
O=C(N/N=C/c1ccc([N+](=O)[O-])cc1)c1cccs1,11,22,.,.,.
COCCCn1c(SCC(=O)Nc2oc(C)c3c(C)n[nH]c(=O)c23)nc2ccccc2c1=O,0,.,.,.,.
CCOC(=O)C1(C)/C(=N/Nc2ccccc2)C(=O)C(=O)N1c1ccccc1 (centres undefined),2,-9,1.1,-6,-1
COC(=O)C1=C(C(=O)OC)[C@@H]2Nc3ccccc3[C@@]23C[C@@H](C(=O)OC)N=C3N1,-17,-2,.,.,.
CCOC(=O)c1ccc(NC(=O)CCOc2ccc(C)cc2)cc1,-4,-22,1,-2,.
COc1cc(/C=C2\CCc3c2nc2ccccc2c3C(=O)O)cc(OC)c1OC,57*,52*,.,.,54*
